Experimental data gathered from unrelated publications.
Lines come from different studies, so protocols differ.
SLCO1B1: Solute carrier organic anion transporter family member 1B1 (SLCO1B1, Homo sapiens, UniProt Q9Y6L6)
LNPEP: Leucyl-cystinyl aminopeptidase (LNPEP, Homo sapiens, UniProt Q9UIQ6)
Cruzipain: Cruzipain (Trypanosoma cruzi, UniProt P25779)
MMP13: Collagenase 3 (MMP13, Homo sapiens, UniProt P45452)

The IC50 of `Oc1c2ccccc2c2c3c(cccc13)N=N2` is reported as 0.974 µM (Tyrosine-protein kinase JAK1 (JAK1, Homo sapiens, UniProt P23458); enzyme activity, inhibitor).
With `Nc1ccccc1S(N)(=O)=O` the IC50 was > 100 µM (SLCO1B1; transporter uptake, inhibitor, fluorescence; CHO; 30 min, pH 7.4).
`Nc1ncnc2c1ncn2[C@@H]1O[C@H](CN(CC[C@H](N)C(=O)O)Cc2ccc3ccccc3c2)[C@@H](O)[C@H]1O` has an IC50 of > 50 µM (Histone-lysine N-methyltransferase NSD2 (NSD2, Homo sapiens, UniProt O96028); enzyme activity, inhibitor).
With `CO[C@H]1/C=C/O[C@@]2(C)Oc3c(C)c(O)c4c(O)c(c(/C=N/N5CCN(C)CC5)c(O)c4c3C2=O)NC(=O)/C(C)=C\C=C\[C@H](C)[C@H](O)[C@@H](C)[C@@H](O)[C@@H](C)[C@H](OC(C)=O)[C@@H]1C` the IC50 was 1.3 µM (SLCO1B1; transporter uptake, inhibitor, fluorescence; CHO; 30 min, pH 7.4).
The IC50 of `O=S(=O)(Nc1cccc(-c2nnn[nH]2)c1)c1ccc(Cl)c2nonc12` is reported as 0.4 µM (LNPEP; enzyme activity, inhibitor, fluorescence).
For `CC/C=C\C/C=C\C/C=C\C/C=C\C/C=C\CCCC(=O)O`, the IC50 was > 100 µM (Polynucleotide kinase (pseT, Enterobacteria phage T4, UniProt P06855); enzyme activity, inhibitor).
For `Cc1ncsc1-c1ccc(CNC(=O)[C@@H]2C[C@@H](O)CN2C(=O)[C@@H](NC(=O)C2(F)CC2)C(C)(C)C)c(OCCOCCOCCN2CCN(c3cc(-c4ccccc4O)nnc3N)CC2)c1`, the IC50 was 1.5 µM (Protein polybromo-1, bromodomain (PBRM1, Homo sapiens, UniProt Q86U86); cell-free assay, TR-FRET).
The IC50 of `O=C(O[C@H]1[C@@H]2C=CO[C@@H](O[C@@H]3O[C@H](CO)[C@@H](O)[C@H](O)[C@H]3O)[C@@H]2[C@@]2(CO)O[C@@H]12)c1ccc(O)cc1` is reported as 200 µM (SLCO1B1; transporter uptake, inhibitor, radiometric; HEK293; 10 min).
With `O=S(=O)(Nc1cccc(-c2nnn[nH]2)c1)c1ccc(Cl)c(Cl)c1Cl` the IC50 was 1.2 µM (LNPEP; enzyme activity, inhibitor, fluorescence).
The IC50 of `CC(C)C(NC(=O)c1ccco1)C(=O)NCC(c1ccco1)N1CCCCC1` (centres unmarked) is reported as 14 µM (Cruzipain; enzyme activity, inhibitor).
`O=S(=O)(Nc1cccc(-c2nnn[nH]2)c1)c1ccc(Br)cc1F` gave an IC50 of 5.5 µM (LNPEP; enzyme activity, inhibitor, fluorescence).
The IC50 of `CCOCc1nc(O)c(-c2nnc(Cc3ccc(Cl)cn3)o2)c(O)c1-c1c(OC)cccc1OC` is reported as > 30 µM (5-hydroxytryptamine receptor 4 (HTR4, Homo sapiens, UniProt Q13639); ligand displacement, radioligand).
`Cc1ncc([N+](=O)[O-])n1CCO` has an IC50 of > 100 µM (SLCO1B1; transporter uptake, inhibitor, fluorescence; CHO; 30 min, pH 7.4).
With `O=S(=O)(Nc1cccc(-c2nnn[nH]2)c1)c1ccc(F)c(F)c1` the IC50 was 12.1 µM (LNPEP; enzyme activity, inhibitor, fluorescence).
For `COC(=O)c1nc(N)n(C(=O)c2ccc(C(C)(C)C)cc2)n1`, the IC50 was ~0.11 µM (Coagulation factor XII (F12, Homo sapiens, UniProt P00748); enzyme activity, inhibitor, absorbance).
With `CCn1ncc2c1-c1cnc(N)c(c1)O[C@H](C)c1cc(F)ccc1-c1nn(C)nc1C2` the IC50 was 0.583 µM (Dual serine/threonine and tyrosine protein kinase (DSTYK, Homo sapiens, UniProt Q6XUX3); enzyme activity, inhibitor, radiometric).
`COc1ccc(Cl)cc1NC(=O)COC(=O)C(CC(C)C)N1C(=O)C2CC=CCC2C1=O` (centres unmarked) has an IC50 of 13 µM (Cruzipain; enzyme activity, inhibitor).
`Cn1nc(C(=O)NCc2ccc(C(=O)O)cc2)cc1-c1ccc2[nH]c(-c3cccnc3)cc2c1` has an IC50 of 0.0058 µM (MMP13; enzyme activity, inhibitor, FRET).
The IC50 of `CCCC[C@H](NC(=O)C1CN(C)C1)c1ncc(-c2cc3ccccc3nc2OC)[nH]1` is reported as > 30 µM (Histone deacetylase 11 (HDAC11, Homo sapiens, UniProt Q96DB2); enzyme activity, inhibitor).
`Cn1nc(C(=O)NCc2ccc(C(=O)O)cc2)cc1-c1ccc2[nH]c(-c3ccncc3)cc2c1` gave an IC50 of 0.00092 µM (MMP13; enzyme activity, inhibitor, FRET).
`Nc1nc2ccc(OC(F)(F)F)cc2s1` has an IC50 of 50 µM (Potassium voltage-gated channel subfamily A member 3 (Kcna3, Mus musculus, UniProt P16390); ion current, inhibitor, patch clamp).
`Cc1noc(-c2cc3cc(-c4cc(C(=O)NCc5ccc(C(=O)O)cc5)nn4C)ccc3[nH]2)n1` gave an IC50 of 0.00021 µM (MMP13; enzyme activity, inhibitor, FRET).
`C[N+]1(C)CCC(OC(=O)C(c2ccccc2)c2ccccc2)CC1` gave an IC50 of 0.00527 µM (Muscarinic acetylcholine receptor M1 (CHRM1, Homo sapiens, UniProt P11229); ligand displacement, radioligand).
